ChEMBL document CHEMBL3046092, “Synthesis and fungicidal activity of 1-(alpha-tert-butylcinnamoyl)imidazoles” (2002)

Columns and labels:
Botrytis cinerea = assay: Antifungal activity against Botryotinia fuckeliana in cucumber seedlings assessed as reduction in gray mold measured after 4 days by pot test; assay type: functional
Procedure, shortened: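 Emulsifiable-concentrate formulations were diluted in water and foliar-sprayed to run-off onto cotyledon-stage seedlings. Plants were held 1 day in the greenhouse, then inoculated with agar gel carrying B. cinerea and kept 4 more days at 20°C, humid and dark. Infection degree was scored against untreated controls. pED50 is the negative log of the molar concentration giving 50% control.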

Blumeria graminis = assay: Antifungal activity against Blumeria graminis in wheat seedlings assessed as reduction in powdery mildew at 20 degC measured after 10 days by pot test; assay type: functional

SMILES | pED50 (Botrytis cinerea) | pED50 (Blumeria graminis)
CC(C)(C)/C(=C/c1ccc(Cl)cc1)C(=O)n1ccnc1 | 4.82 | 5.92
CC(C)(C)/C(=C\c1ccc(Cl)cc1)C(=O)n1ccnc1 | 2.92 | 3.52
CC(C)(C)/C(=C/c1ccccc1)C(=O)n1ccnc1 | 3.4 | 4.17
CC(C)(C)/C(=C/c1ccc(Br)cc1)C(=O)n1ccnc1 | 4.63 | 5.96
CC(C)(C)/C(=C/c1ccc(C(F)(F)F)cc1)C(=O)n1ccnc1 | 3.04 | 4.19
CC(C)(C)/C(=C/c1ccc(C#N)cc1)C(=O)n1ccnc1 | 4.4 | 5.89
Cc1ccc(/C=C(\C(=O)n2ccnc2)C(C)(C)C)cc1 | 3.43 | 3.92
